The values below come from ChEMBL document CHEMBL2413003, “3-Carboxamido-5-aryl-isoxazoles as new CB2 agonists for the treatment of colitis” (Bioorg Med Chem, 2013).

Data set [1] concerns the target T1, Cannabinoid receptor 2 (Homo sapiens, UniProt P34972). The data set can be described thus: Displacement of [3H]-CP55,940 from human CB2 receptor expressed in CHO membranes after 1 hr by liquid scintillation counting. The class given is cell membranes. Summed up:
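0.5 nM [3H]-CP-55,940 on 6 µg hCB2-CHO membranes in 20 mM Hepes, 5 mM MgCl2, 1 mM EDTA, 0.3% BSA, pH 7.4, 1 h at 30 °C. Filtered over GF/C and counted by scintillation. Nonspecific binding with 5 µM (R)-(+)-WIN 55,212-2; DMSO <0.1%. Screened first at 10 µM; Ki by nonlinear regression of competition curves where displacement >60%; ≥4 experiments in duplicate.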
A general note: Loss of bound radioactivity is the signal in a displacement assay; it reports binding, not function.

The test system of data set [2] is Mus musculus. The data set can be described thus: Anticolitis activity in DSS-induced acute colitis C57/Bl6 mouse model assessed as increase in colon length at 10 mg/kg, ip qd for 7 days measured after 7 days (reference value: 4.6 +/- 0.2 cm). The class given is functional. Particulars: route intraperitoneal.
The subject of data set [3] is Mus musculus. Description: Anticolitis activity in DSS-induced acute colitis C57/Bl6 mouse model assessed as reduction in ratio of Kc mRNA to POLR2A mRNA level at 10 mg/kg, ip qd for 7 days measured after 7 days by RT-PCR analysis (reference value: 68.9 +/-9.8 no unit ). The class given is functional. To be noted: route intraperitoneal.
Data set [4] relates to Mus musculus. The data set can be described thus: Toxicity in DSS-induced acute colitis C57/Bl6 mouse model assessed as rovert reactions at 10 mg/kg, ip qd for 7 days measured after 7 days. The class given is organism-based. Set-up: dose 10 mg/kg, route intraperitoneal. Particulars: in vivo, 168 h.
The target of the next data set is Cannabinoid receptor 1 (Homo sapiens, UniProt P21554). Description: Displacement of [3H]-SR141716A from human CB1 receptor expressed in CHO membranes after 1 hr by liquid scintillation counting. The class given is cell membranes.
Data set [5] has as its target T1, Cannabinoid receptor 2. The data set can be described thus: Agonist activity at human CB2 receptor expressed in CHO membranes assessed as [35S]-GTPgammaS binding after 1 hr. The class given is functional, cell membranes. An outline of the steps: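 hCB2-CHO membranes (10 µg protein) in 20 mM Hepes, 10 mM MgCl2, 100 mM NaCl, 0.1% BSA, pH 7.4, with 30 µM GDP. Started with 0.1 nM [35S]-GTPγS (final) and run 1 h at 30 °C, then filtered and counted. Nonspecific binding taken with 100 µM Gpp(NH)p; basal activity set at 100%. EC50 and Emax by nonlinear regression, ≥4 experiments in duplicate.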
(GTPγS is a poorly hydrolysed GTP analogue; its binding reports G protein activation.)

For the next data set, the species on record is Homo sapiens. Description: Selectivity ratio of Ki for human CB1 receptor expressed in CHO membranes to Ki for human CB2 receptor expressed in CHO membranes. The class given is cell membranes.
The subject of data set [6] is Mus musculus. The data set can be described thus: Anticolitis activity in DSS-induced acute colitis C57/Bl6 mouse model assessed as reduction in colon inflammation at 10 mg/kg, ip qd for 7 days measured after 7 days by histological analysis relative to vehicle-treated control. The class given is functional, organism-based. Set-up: dose 10 mg/kg. An outline of the steps: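 In DSS-colitic male C57BL6 mice given 10 mg/kg ip daily for 7 days in cyclodextrin vehicle, May-Grünwald-Giemsa-stained distal colon sections were scored for inflammatory infiltrate (0–3) and tissue damage (0–3), n = 10.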

Data set [7] relates to Mus musculus. Description: Anticolitis activity in DSS-induced acute colitis C57/Bl6 mouse model assessed as effect on TNF-alpha levels at 10 mg/kg, ip qd for 7 days measured after 7 days by RT-PCR analysis relative to vehicle-treated control. The class given is functional, organism-based. Set-up: dose 10 mg/kg.
Data set [8] relates to Mus musculus. Description: Anticolitis activity in DSS-induced acute colitis C57/Bl6 mouse model assessed as reduction in disease activity index at 10 mg/kg, ip qd for 7 days measured after 7 days relative to vehicle-treated control. The class given is functional, organism-based. Set-up: dose 10 mg/kg.
In data set [9] the test system is Mus musculus. Description: Anticolitis activity in DSS-induced acute colitis C57/Bl6 mouse model assessed as reduction in ratio of IL-1beta mRNA to POLR2A mRNA level at 10 mg/kg, ip qd for 7 days measured after 7 days by RT-PCR analysis (reference value: 105.1 +/-17.0 no unit ). The class given is functional. Particulars: route intraperitoneal.
For data set [10], the system named is Mus musculus. Description: Anticolitis activity in DSS-induced acute colitis C57/Bl6 mouse model assessed as change in body weight at 10 mg/kg, ip qd for 7 days measured after 7 days (reference value: 83.1 +/- 2.2 %). The class given is functional. To be noted: route intraperitoneal.
Another data set relates to HT-29. The data set can be described thus: Antiproliferative activity against human HT-29 cells at 10 uM after 72 hrs by MTS assay. The class given is cell-based. Particulars: ht-29, 72 h. An outline of the steps: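 HT29 cells grown in DMEM-Glutamax with 10% FBS and penicillin/streptomycin, 37 °C, 5% CO2. Plated at 3000 cells/well in triplicate, left 24 h, then exposed to 10 µM compound (<0.1% DMSO) for 72 h. Growth read by colorimetric MTS reduction to formazan, given as % proliferation inhibition; ≥4 experiments in duplicate.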

The source made the active and inactive calls. No cut-off for these calls is given here.

Cannabinoid receptor 1, sequence (P21554 whole entry, looked up): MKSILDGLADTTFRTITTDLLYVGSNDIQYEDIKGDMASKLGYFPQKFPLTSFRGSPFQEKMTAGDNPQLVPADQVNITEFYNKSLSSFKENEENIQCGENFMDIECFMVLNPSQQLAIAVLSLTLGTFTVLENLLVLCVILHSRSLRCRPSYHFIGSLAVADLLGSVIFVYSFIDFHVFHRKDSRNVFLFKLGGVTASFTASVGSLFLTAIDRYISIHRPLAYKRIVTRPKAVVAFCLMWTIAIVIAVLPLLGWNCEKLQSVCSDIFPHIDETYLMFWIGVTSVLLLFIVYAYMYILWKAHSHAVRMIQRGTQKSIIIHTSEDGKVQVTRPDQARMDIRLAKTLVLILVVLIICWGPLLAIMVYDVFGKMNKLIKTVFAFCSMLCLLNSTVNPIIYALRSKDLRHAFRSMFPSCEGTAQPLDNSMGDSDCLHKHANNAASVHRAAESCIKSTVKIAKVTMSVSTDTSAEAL
T1 sequence (P34972 whole entry): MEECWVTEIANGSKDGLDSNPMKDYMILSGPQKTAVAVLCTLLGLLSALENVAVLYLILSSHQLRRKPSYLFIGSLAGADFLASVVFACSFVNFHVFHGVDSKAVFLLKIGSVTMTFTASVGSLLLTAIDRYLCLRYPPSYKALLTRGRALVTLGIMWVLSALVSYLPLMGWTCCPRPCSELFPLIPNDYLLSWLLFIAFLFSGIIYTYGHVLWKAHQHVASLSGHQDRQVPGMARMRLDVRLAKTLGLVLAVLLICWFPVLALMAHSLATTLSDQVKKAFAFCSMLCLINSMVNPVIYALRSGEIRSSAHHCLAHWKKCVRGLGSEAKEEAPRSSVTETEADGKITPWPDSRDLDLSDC

One may read the Ki as a measure of affinity in units of concentration, obtained from inhibition or displacement. Low values mean higher affinity, high ones lower affinity. Take `CCCCCOc1ccccc1-c1cc(C(=O)Nc2cccc3ccccc23)no1`: at Cannabinoid receptor 2 [1], the inhibition constant Ki was over 1000 nM.
`CCCCCOc1ccccc1-c1cc(C(=O)NN2CCCCC2)no1` displayed a Ki on Cannabinoid receptor 2 [1] of 600 nM.
In the case of `CCCCCOc1ccccc1-c1cc(C(=O)Nc2ccccc2)no1`, the Ki on Cannabinoid receptor 2 [1] was over 1000 nM.
At Cannabinoid receptor 2 [1], `CCCCCOc1ccc(-c2cc(C(=O)NC34CC5CC(CC(C5)C3)C4)no2)cc1` yielded an inhibition constant (Ki) of over 1000 nM.
One may read the EC50 as the concentration at which the effect is half-maximal. As to `CCCCCOc1ccccc1-c1cc(C(=O)NC23CC4CC(CC2C4)C3)no1`, the Activity with Mus musculus [2] is reported as 5.6 cm; in the data set with Mus musculus [4], “Non-toxic”; with Mus musculus [10], 92.8%; in the data set on HT-29, 20%. Further, the values for the Ratio in the data set on Mus musculus [3] and in the data set with Mus musculus [9] were 11.5 and 19.9, respectively. Further, the Ki at Cannabinoid receptor 1 is over 1000 nM; at Cannabinoid receptor 2 [1], 9 nM. For the same compound, at Cannabinoid receptor 2 [5], the EC50 stood at 4.8 nM. In addition, in the data set listed under Homo sapiens, the Ratio Ki was over 111. Also, the result in the data set on Mus musculus [6] and with Mus musculus [8] was Active. The result with Mus musculus [7] was inactive.
For `COc1ccccc1-c1cc(C(=O)NC23CC4CC(CC(C4)C2)C3)no1`, the Ki is over 3000 nM on Cannabinoid receptor 1 and 70.1 nM on Cannabinoid receptor 2 [1]. Moreover, the EC50 on Cannabinoid receptor 2 [5] stood at 2.56 nM. For the same compound, the Ratio Ki in the data set filed under Homo sapiens was over 42.
Regarding `O=C(NCC12CC3CC(CC(C3)C1)C2)c1cc(-c2ccccc2)on1`, on Cannabinoid receptor 2 [1], the Ki is over 1000 nM.
Turning to `CCCCCOc1ccccc1-c1cc(C(=O)NC2C3CC4CC(C3)CC2C4)no1` (stereo unspecified), the values for the Ki at Cannabinoid receptor 1 and at Cannabinoid receptor 2 [1] were over 3000 nM and 60.1 nM, respectively. For the same compound, the EC50 on Cannabinoid receptor 2 [5] stood at 14.8 nM. Also, the Ratio Ki in the data set listed under Homo sapiens was over 49. The Activity in the data set on HT-29 stood at 0%.
With `CCCCCCCCOc1ccccc1-c1cc(C(=O)NC23CC4CC(CC(C4)C2)C3)no1`, at Cannabinoid receptor 2 [1], the inhibitory constant (Ki) is over 1000 nM.
On to `CCCCCOc1ccccc1-c1cc(C(=O)NC2CCCC2)no1`, for which the Ki on Cannabinoid receptor 1 is over 1000 nM; on Cannabinoid receptor 2 [1], 60.9 nM. The EC50 at Cannabinoid receptor 2 [5] stood at 2.1 nM. Also, the Ratio Ki in the data set filed under Homo sapiens was over 16. The compound also registered an Activity in the data set with HT-29 of 13%.
As to `CCCCCOc1cccc(-c2cc(C(=O)NC34CC5CC(CC(C5)C3)C4)no2)c1`, the Ki at Cannabinoid receptor 2 [1] is over 1000 nM.
For the compound `CCCCOc1ccccc1-c1cc(C(=O)NC23CC4CC(CC(C4)C2)C3)no1`, the Ki is over 3000 nM on Cannabinoid receptor 1 and 369 nM at Cannabinoid receptor 2 [1]. For the same compound, the EC50 on Cannabinoid receptor 2 [5] came out at 2.88 nM. Further, in the data set filed under Homo sapiens, the Ratio Ki is over 8. The compound also registered an Activity in the data set with HT-29 of 2%.
On to `CCCCCOc1ccccc1-c1cc(C(=O)NC23CC4CC(CC(C4)C2)C3)no1`, for which the Ki is over 3000 nM on Cannabinoid receptor 1 and 36 nM at Cannabinoid receptor 2 [1]. Further, the EC50 on Cannabinoid receptor 2 [5] amounted to 2.9 nM. Besides, in the data set listed under Homo sapiens, the Ratio Ki is over 83. The compound also registered an Activity with HT-29 of 0%.
Consider `CCOc1ccccc1-c1cc(C(=O)NC23CC4CC(CC(C4)C2)C3)no1`, for which the Ki at Cannabinoid receptor 2 [1] was over 1000 nM.
`CCCCCOc1ccccc1-c1cc(C(=O)NC2CCCCCCC2)no1`: the figures for the Ki on Cannabinoid receptor 1 and at Cannabinoid receptor 2 [1] were over 3000 nM and 73.5 nM, respectively. The EC50 at Cannabinoid receptor 2 [5] turned out to be 1.8 nM. In addition, the Ratio Ki in the data set filed under Homo sapiens was over 40. In the data set with HT-29, the Activity is 17%.
At Cannabinoid receptor 2 [1], `CCCCCOc1ccccc1-c1cc(C(=O)NCc2ccccc2)no1` gave a Ki of over 3000 nM.
For `CCCOc1ccccc1-c1cc(C(=O)NC23CC4CC(CC(C4)C2)C3)no1`, the Ki at Cannabinoid receptor 1 was over 1000 nM; on Cannabinoid receptor 2 [1] it was 79.6 nM. Further, the EC50 on Cannabinoid receptor 2 [5] came to 2.21 nM. Also, the Ratio Ki in the data set listed under Homo sapiens is over 12. The compound also returned an Activity in the data set with HT-29 of 8%.
For `CCCCCOc1ccccc1-c1cc(C(=O)Nc2nnc(C)s2)no1`, the Ki on Cannabinoid receptor 2 [1] is over 3000 nM.
Turning to `CCCCCOc1ccccc1-c1cc(C(=O)NC2CCC2)no1`, the Ki at Cannabinoid receptor 1 is over 1000 nM; at Cannabinoid receptor 2 [1], 412 nM. Further, at Cannabinoid receptor 2 [5], the 50% effective concentration (EC50) came out at 4.4 nM. For the same compound, the Ratio Ki in the data set filed under Homo sapiens is over 2. The compound also came in with an Activity in the data set with HT-29 of 46%.
As for `CCCCCCCOc1ccccc1-c1cc(C(=O)NC23CC4CC(CC(C4)C2)C3)no1`, the Ki at Cannabinoid receptor 2 [1] is over 1000 nM.
As to `CCCCCOc1ccccc1-c1cc(C(=O)N(CC(C)C)CC(C)C)no1`, the Ki on Cannabinoid receptor 1 worked out at 33 nM; at Cannabinoid receptor 2 [1] it was 22.1 nM.
`O=C(NC1C2CC3CC(C2)CC1C3)c1cc(-c2ccccc2)on1` (stereo unspecified) displayed a Ki at Cannabinoid receptor 2 [1] of over 1000 nM.
As to `CCCCCOc1ccccc1-c1cc(C(=O)NC2CCCCC2)no1`, the Ki at Cannabinoid receptor 1 was over 3000 nM; on Cannabinoid receptor 2 [1] it was 22.8 nM. The EC50 on Cannabinoid receptor 2 [5] worked out at 1.9 nM. Also, in the data set filed under Homo sapiens, the Ratio Ki was over 131. The compound further came in with an Activity in the data set with HT-29 of 37%.
Regarding `CCCCCCOc1ccccc1-c1cc(C(=O)NC23CC4CC(CC(C4)C2)C3)no1`, the Ki is over 3000 nM at Cannabinoid receptor 1 and 30.5 nM at Cannabinoid receptor 2 [1]. Further, on Cannabinoid receptor 2 [5], the EC50 was 3.4 nM. The Ratio Ki in the data set filed under Homo sapiens is over 98. This compound came in with an Activity in the data set with HT-29 of 17%.
Regarding `CCCCCOc1ccccc1-c1cc(C(=O)NC2CCCCCC2)no1`, the Activity in the data set with Mus musculus [2] is reported as 5.4 cm; with Mus musculus [4] it was “Non-toxic”; in the data set with Mus musculus [10] it was 91.8%; with HT-29 it was 34%. The Ratio stood at 12.3 in the data set with Mus musculus [3] and 13.2 in the data set on Mus musculus [9]. Besides, the Ki at Cannabinoid receptor 1 was over 3000 nM; at Cannabinoid receptor 2 [1], 60.8 nM. The EC50 at Cannabinoid receptor 2 [5] stood at 11.1 nM. The Ratio Ki in the data set listed under Homo sapiens was over 49. Also, the outcome in the data set on Mus musculus [6] and with Mus musculus [8] was Active. Besides, in the data set with Mus musculus [7], the outcome was inactive.
At Cannabinoid receptor 2 [1], `CCCCCOc1ccccc1-c1cc(C(=O)NC2CC2)no1` yielded a Ki of over 1000 nM.
Still for that read-out and setting: the figure for `O=C(NC12CC3CC(CC(C3)C1)C2)c1cc(-c2ccccc2)on1` is over 1000 nM.
